Assay results published in ChEMBL document CHEMBL4602727, “Lead Optimization of Second-Generation Acridones as Broad-Spectrum Antimalarials” (J Med Chem, 2020).
Values belong to the molecule of their own block, whether it stands above or below them.

Legend:
Assay type in all cases: ADME, organism-based
[1] = AUC (0 to last) in ICR mouse liver at 80 mg/kg, po administered as single dose; set-up: dose 80 mg/kg, time 0 - last, route oral
[2] = AUC (0 to infinity) in ICR mouse liver at 80 mg/kg, po administered as single dose; set-up: dose 80 mg/kg, route oral, time infinity
[3] = Ratio of AUC (0 to infinity) in ICR mouse liver to plasma at 80 mg/kg, po administered as single dose; details: liver and plasma, read-out: Ratio AUC
[4] = Apparent volume of distribution in ICR mouse plasma at 80 mg/kg, po administered as single dose; details: read-out: Vz/F
Procedure, shortened: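 Male ICR mice, 7 weeks old, 23–28 g, received a single intragastric 80 mg/kg dose in DD water (100 μL/20 g). […] Cmax and Tmax came from the concentration–time curves; t1/2 = ln2/kel; AUC by linear trapezoidal rule extrapolated to infinity; MRT = AUMC/AUC.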

Compound: O=c1c2ccc(OCc3cccc(OC(F)(F)F)c3)cc2[nH]c2cc(F)cc(F)c12
AUC(0-inf) [2]: 19300 ng·h/mL

Compound: O=c1c2cc(OCc3ccc(OC(F)(F)F)cc3)ccc2[nH]c2cc(F)cc(F)c12
Vd/F [4]: 290 L/kg

More lines, now with the values ahead:

AUC(0-t) [1]: 20400 ng·h/mL
Compound: O=c1c2ccc(OCc3ccc(OC(F)(F)F)cc3)cc2[nH]c2cc(F)cc(F)c12

AUC(0-t) [1]: 11500 ng·h/mL
Compound: O=c1c2ccc(OCc3cccc(C(F)(F)F)c3)cc2[nH]c2cc(F)cc(F)c12

Kp [3]: 112
Compound: O=c1c2ccc(Oc3ccc(OC(F)(F)F)cc3)cc2[nH]c2cc(Cl)cc(F)c12
